PvdQ inh: P. aeruginosa PvdQ acylase inhibition; purified PvdQ acylase, fluorescence plate reader; inhibition, % at 10 µM; hit rate 0.063% among 340,000; AID 488965; in the data active means inhibition above about 30%, passing the limit was not always enough;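 further: 0% = vehicle neutral wells and 100% = reference inhibitor wells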
XBP1 UPR activ: adaptive UPR (XBP1) activation | AID 463104 | CHO-XBP1 luciferase reporter, IRE1-XBP1 UPR activation, luminescence; percent of tunicamycin response, DMSO as zero | activation, % at 20 µM | hit rate 0.33% among 330,000;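 active means versus positive control, 20 µM dose yields 30% or more activation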;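 further: 100% = tunicamycin at 10 µg/mL and 0% = DMSO only wells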
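assay system = CHO-XBP1 luciferase reporter cells | amount = 1000 cells/well | buffer or medium = F12 plus 10% FBS | compound dosing = single point, 20 µM final compound, 1% DMSO | incubation = 16-18 h cell attachment at 37 °C, then 6 h compound exposure | detection = Steady-Glo luminescence read | controls = tunicamycin 10 µg/mL and vehicle-only wells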
CHOP inhibitor: blocks CHOP induction under ER stress. hit rate 3.8% among 220,000. CHO-K1 CHOP-promoter luciferase, tunicamycin-induced, 15-18 h. AID 2732. inhibition, % at 10 µM;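 active means compounds that reduced the stress-induced luciferase reporter signal by more than about 70% of percent inhibition, limit read from the data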;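 further: 0% = tunicamycin plus vehicle and 100% = wells without tunicamycin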
CHOP UPR activ: activators of apoptotic arm of unfolded protein response (CHOP); activation, % at 10 µM; hit rate 0.34% among 330,000; CHO-CHOP luciferase reporter, UPR activation, luminescence; percent of tunicamycin response over DMSO baseline;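 active means at 10 µM dose, activation of 40% or more, normalized to positive control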;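 further: 100% = tunicamycin at 10 µg/mL and 0% = DMSO alone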
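Assay system: CHO cells with stable CHOP pathway luciferase reporter; Buffer or medium: F12 plus 10% serum; Times: 16-18 h cell attachment, then 6 h compound exposure, 37 °C; Signal: luciferase luminescence; Read-out basis: percent activation relative to tunicamycin control; Control set: tunicamycin high control, DMSO low control.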
CHOP confirm: confirmation of CHOP induction inhibitors. CHO-CHOP promoter luciferase reporter, tunicamycin-induced, luminescence. inhibition, % at 10 µM. hit rate 45% among 2,100. shares compounds with CHOP inhibitor;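 active means mean of three repeat readings of reporter signal inhibition above a set limit, cut at about 70% in these data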;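 further: 0% = tunicamycin plus vehicle and 100% = wells lacking tunicamycin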
UPR CHOP confirm: apoptotic UPR (CHOP) activation, confirmed. shares compounds with CHOP UPR activ. CHO-CHOP cells, CHOP-luciferase reporter luminescence; percent of tunicamycin response, DMSO as zero. activation, % at 10 µM. hit rate 64% among 1,000. AID 463112; in the data active means activation above about 33%;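 further: 0% = DMSO wells and 100% = tunicamycin 10 µg/mL wells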
An asterisk follows results filed as active; / = not tested or not shown. The sample as a whole holds a higher share of hits than the screen did.

SMILES	PvdQ inh	XBP1 UPR activ	CHOP inhibitor	CHOP UPR activ	CHOP confirm	UPR CHOP confirm
Cc1cc(C)cc(NC(=O)Cn2nnc3ccccc3c2=O)c1	9	-5	11	1	/	/
CCOC(=O)c1c(C)[nH]c(C(=O)OCC(O)=C(C#N)c2nc3ccccc3[nH]2)c1C	-7	/	/	/	/	/
Cc1ccc(CN(C(=O)c2csnn2)C(C(=O)NC2CCCC2)c2ccco2)cc1 (centres undefined)	-5	-1	/	1	/	/
Cc1ccc(-c2nc(CSCC(=O)N3CCN(C(=O)c4ccco4)CC3)c(C)o2)cc1	-2	-4	35	-1	/	/
Cc1ccn2cc(-c3cc4ccccc4oc3=O)nc2c1	2	/	105*	/	88*	/
Cn1c2ccccc2c(=O)c2c(=O)n(C3CCCCCC3)c(C3CCCCC3)nc21	-8	/	105*	/	122*	/
COc1ccccc1NC(=O)c1c(Nc2ccccc2C)sc(C(=O)Nc2cccc(Cl)c2)c1N	9	-1	100*	23	131*	/
Cc1cc(Br)ccc1OCC(=O)NC1CCCC1	-7	1	/	4	/	/
C=CCNc1nc(-c2ccc([N+](=O)[O-])cc2)cs1	-19	3	-34	4	/	/
CN(C(=O)c1cccc(NC(=O)Cc2ccc(NC(=O)C3CCCN(C(=O)c4ccccc4)C3)cc2)c1)C1CCCCC1 (centres undefined)	-12	/	/	/	/	/
Cc1cc(O)c(-c2cc(O)c(C)cc2O)cc1O	20	-8	-154	74*	/	136*
Cc1cccc(C(=O)Nc2sc3c(c2C(=O)O)CCCC3)c1	-7	2	/	17	/	/
O=C(OCc1ccccc1)/C(=C/c1cccc(Br)c1)NC(=O)c1ccco1	-4	-3	/	1	/	/
CNS(=O)(=O)c1cccc(C(=O)OCc2csc(-c3ccccc3)n2)c1	-1	-1	-2	1	/	/
COC(=O)c1ccc2c(c1)C(C)(C)C(/C=C/c1ccc(OC)c(OC)c1OC)=[N+]2C	0	-14	/	64*	141*	-11
CC(=O)Nc1ccc(S(=O)(=O)NCc2ccc(C(=O)NC(C)c3ccccc3)cc2)cc1 (centres undefined)	0	-4	13	-1	/	/
CC(C)(C)C1=CC(=O)C(=O)C(C(C)(C)C)=C1	-11	0	104*	144*	-178	326*
OC(COCC(F)(F)C(F)(F)C(F)(F)C(F)F)Cn1c2ccccc2c2ccccc21 (centres undefined)	0	2	108*	4	110*	/
COc1ccc(NC(=O)CC2C(=O)N(c3ccc(F)cc3)C(=S)N2NC(=O)c2ccc(Cl)cc2)cc1 (centres undefined)	10	-1	106*	2	43	/
O=C(Nc1cccc(S(=O)(=O)N2CCCCC2)c1)c1ccc([N+](=O)[O-])o1	-7	2	-151	55*	/	39*
Oc1ccc(/C=N/N(c2ccccc2)c2ccccc2)cc1O	-2	9	/	107*	/	33*
CC(C)(C)c1cnnn1-c1ccc(C(=O)CCl)cc1	3	-5	111*	56*	-67	-11
Cc1cccc(N2CCN(S(=O)(=O)c3ccc4c(c3)CCCN4C(=O)C3CCC3)CC2)c1C	9	-6	/	1	/	/
FC(F)(F)c1nnc(-c2ccccc2)nc1Sc1ccc(Cl)cc1	-1	-6	114*	84*	119*	-1
CC(C)(C)c1cc2cccnc2n1Cc1cccc(Cl)c1	8	0	14	-1	/	/
SMILES	PvdQ inh	XBP1 UPR activ	CHOP inhibitor	CHOP UPR activ	CHOP confirm	UPR CHOP confirm
C/C(=N\NC(=O)C(C)Oc1ccc([N+](=O)[O-])cc1)c1ccccn1 (centres undefined)	0	7	70	67*	/	42*
N#CC1(C#N)COC23CCCCC2C1(C#N)C(=N)O3 (centres undefined)	-7	-4	-197	65*	/	55*
O=C(N/N=C/c1ccccn1)c1cc(-c2ccc3ccccc3c2)n[nH]1	-10	3	103*	2	114*	/
Cc1ccc(NC(=O)c2nc(S(=O)(=O)Cc3ccccc3C)ncc2Cl)cc1C	3	-10	/	237*	/	170*
COc1cc([C@@H]2c3cc4c(cc3[C@@H](O)[C@@H](CO)[C@@H]2CO)OCO4)cc(OC)c1O[Si](C)(C)C(C)(C)C	/	7	100*	0	117*	/
O=C(CSc1nc2ccsc2c(=O)n1CC1CCC(C(=O)O)CC1)c1ccc(Cl)cc1 (centres undefined)	-8	-6	102*	-1	-34	/
